{"source": "ChEMBL document CHEMBL4049390", "about": "“Combination of amino acid/dipeptide with ligustrazine-betulinic acid as antitumor agents” (Eur J Med Chem, 2017)", "key": {"[1]": {"tested_on": "HT-29", "assay": "Antiproliferative activity against human HT-29 cells after 72 hrs by MTT assay", "assay_type": "functional, cell-based", "conditions": "HT-29, 72 h", "method_in_brief": "(§1)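 MTT assay. Log-phase cells were seeded at 3×10^3 cells/well and left overnight, then exposed to serial dilutions of compound (DMSO solutions) for 72 h in RPMI 1640 with 10% heat-inactivated FBS at 37 °C, 5% CO2. MTT (5 mg/mL, 20 µL) was added for 4 h at 37 °C and the formazan dissolved in DMSO. A490 was read. % inhibition = (1 − sample OD/control OD)×100; IC50 is the 50% growth-inhibition concentration. Triplicates, n = 3 independent experiments.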"}, "[2]": {"tested_on": "HeLa", "assay": "Antiproliferative activity against human HeLa cells after 72 hrs by MTT assay", "assay_type": "functional, cell-based", "method_in_brief": "as §1"}, "[3]": {"tested_on": "BGC-823", "assay": "Antiproliferative activity against human BGC823 cells after 72 hrs by MTT assay", "assay_type": "functional, cell-based", "conditions": "BGC-823, 72 h", "method_in_brief": "as §1"}, "[4]": {"tested_on": "MDCK", "assay": "Antiproliferative activity against MDCK cells after 72 hrs by MTT assay", "assay_type": "cell-based", "conditions": "Canis lupus familiaris", "method_in_brief": "as §1"}, "[5]": {"tested_on": "HT-29", "assay": "Potency index, ratio of cisplatin IC50 to compound IC50 for human HT-29 cells", "assay_type": "functional", "method_in_brief": "(§2)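 Ratios were calculated from MTT IC50 values (72 h exposure, A490 read-out, n = 3). Potency index = cisplatin IC50 / compound IC50. Therapeutic index = MDCK IC50 / tumour-line IC50.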"}, "[6]": {"tested_on": "BGC-823", "assay": "Potency index, ratio of cisplatin IC50 to compound IC50 for human BGC823 cells", "assay_type": "functional", "method_in_brief": "as §2"}, "[7]": {"tested_on": "A549", "assay": "Potency index, ratio of cisplatin IC50 to compound IC50 for human A549 cells", "assay_type": "functional", "method_in_brief": "as §2"}, "[8]": {"tested_on": "HepG2", "assay": "Induction of apoptosis in human HepG2 cells assessed as chromatin margination at 1.5 uM after 72 hrs by Giemsa staining based fluorescent microscopic method", "assay_type": "functional, cell-based", "method_in_brief": "(§3)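 HepG2 cells were seeded at 4×10^3 cells/well in 6-well plates overnight, then treated at 1.5, 3 or 6 µM for 72 h. Cells were washed in PBS, fixed in cold methanol, stained with 6% Giemsa for 5 min, rinsed with water and dried. Morphology was examined microscopically at 200×, with apoptotic cells marked in representative fields.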"}, "[9]": {"tested_on": "HepG2", "assay": "Induction of apoptosis in human HepG2 cells assessed as nuclear condensation at 6 uM after 72 hrs by Giemsa staining based fluorescent microscopic method", "assay_type": "functional, cell-based", "method_in_brief": "as §3"}, "[10]": {"tested_on": "HepG2", "assay": "Induction of apoptosis in human HepG2 cells assessed as nuclear condensation after 72 hrs by DAPI staining based fluorescent microscopic method", "assay_type": "functional, cell-based", "method_in_brief": "(§4)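 HepG2 cells were plated at 4×10^3 cells/well in six-well plates and grown 12 h, then treated at 1.5, 3 or 6 µM for 72 h. Cells were washed in PBS, fixed in 4% paraformaldehyde and stained with 1 mg/mL DAPI for 1 min in the dark. Nuclei were viewed by fluorescence microscopy at 200×.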"}, "[11]": {"tested_on": "HepG2", "assay": "Induction of apoptosis in human HepG2 cells assessed as nuclear fragmentation after 72 hrs by DAPI staining based fluorescent microscopic method", "assay_type": "functional, cell-based", "method_in_brief": "as §4"}, "[12]": {"tested_on": "HepG2", "assay": "Induction of apoptosis in human HepG2 cells assessed as formation of apoptotic bodies after 72 hrs by DAPI staining based fluorescent microscopic method", "assay_type": "functional, cell-based", "method_in_brief": "as §4"}, "[13]": {"tested_on": "HepG2", "assay": "Induction of apoptosis in human HepG2 cells assessed as early apoptotic cells at 2 uM after 72 hrs by Annexin-V-FITC/propidium iodide staining based flow cytometry (reference value: 3.7%)", "assay_type": "functional"}, "[14]": {"tested_on": "HepG2", "assay": "Induction of apoptosis in human HepG2 cells assessed as late apoptotic cells at 2 uM after 72 hrs by Annexin-V-FITC/propidium iodide staining based flow cytometry (reference value: 2.6%)", "assay_type": "functional"}, "[15]": {"tested_on": "HepG2", "assay": "Induction of apoptosis in human HepG2 cells assessed as necrotic cells at 2 uM after 72 hrs by Annexin-V-FITC/propidium iodide staining based flow cytometry (reference value: 0.5%)", "assay_type": "functional"}, "[16]": {"tested_on": "HepG2", "assay": "Induction of apoptosis in human HepG2 cells assessed as viable cells at 3 uM after 72 hrs by Annexin-V-FITC/propidium iodide staining based flow cytometry (reference value: 93.2%)", "assay_type": "functional", "conditions": "HepG2, 72 h, read-out: Activity"}, "[17]": {"tested_on": "HepG2", "assay": "Induction of apoptosis in human HepG2 cells assessed as early apoptotic cells at 3 uM after 72 hrs by Annexin-V-FITC/propidium iodide staining based flow cytometry (reference value: 3.7%)", "assay_type": "functional"}, "[18]": {"tested_on": "HepG2", "assay": "Induction of apoptosis in human HepG2 cells assessed as late apoptotic cells at 3 uM after 72 hrs by Annexin-V-FITC/propidium iodide staining based flow cytometry (reference value: 2.6%)", "assay_type": "functional"}, "[19]": {"tested_on": "HepG2", "assay": "Induction of apoptosis in human HepG2 cells assessed as necrotic cells at 3 uM after 72 hrs by Annexin-V-FITC/propidium iodide staining based flow cytometry (reference value: 0.5%)", "assay_type": "functional"}, "[20]": {"tested_on": "HepG2", "assay": "Induction of apoptosis in human HepG2 cells after 72 hrs by Annexin-V-FITC/propidium iodide staining based flow cytometry", "assay_type": "functional, cell-based"}, "[21]": {"tested_on": "HepG2", "assay": "Induction of apoptosis in human HepG2 cells assessed as disruption of mitochondrial membrane potential by measuring mean fluorescence intensity after 72 hrs by Rh123 staining based flow cytometry", "assay_type": "functional, cell-based", "method_in_brief": "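Mitochondrial potential: HepG2 cells (1×10^5/well, 6-well) were grown 24 h, then exposed at 2, 3 or 4 µM for 72 h. Cells were trypsinised, washed in cold PBS and loaded with 10 µg/mL rhodamine 123 for 30 min at 37 °C. After washing, flow cytometry was run (ex 488/em 530 nm); the read-out is mean fluorescence intensity.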"}, "[22]": {"tested_on": "HepG2", "assay": "Induction of apoptosis in human HepG2 cells assessed as disruption of mitochondrial membrane potential by measuring mean fluorescence intensity at 2 uM after 72 hrs by Rh123 staining based flow cytometry (reference value: 26410)", "assay_type": "functional"}, "[23]": {"tested_on": "HepG2", "assay": "Induction of apoptosis in human HepG2 cells assessed as disruption of mitochondrial membrane potential by measuring mean fluorescence intensity at 3 uM after 72 hrs by Rh123 staining based flow cytometry (reference value: 26410)", "assay_type": "functional"}, "[24]": {"tested_on": "HepG2", "assay": "Induction of apoptosis in human HepG2 cells assessed as disruption of mitochondrial membrane potential by measuring mean fluorescence intensity at 4 uM after 72 hrs by Rh123 staining based flow cytometry (reference value: 26410)", "assay_type": "functional"}, "[25]": {"tested_on": "HepG2", "assay": "Induction of apoptosis in human HepG2 cells assessed as increase in intracellular calcium level by measuring mean fluorescence intensity at 3 uM after 72 hrs by Fluo-3AM dye based flow cytometry (reference value: 1992)", "assay_type": "functional", "method_in_brief": "(§5)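 HepG2 cells at 1×10^5 cells/well were grown 24 h, then treated with compound for 72 h. Cells were harvested, washed in cold PBS and resuspended in HBSS containing 10 µM Fluo-3 AM for 30 min at 37 °C in the dark. Flow cytometry used 488 nm excitation; the read-out was mean fluorescence intensity against an untreated control.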"}, "[26]": {"tested_on": "HepG2", "assay": "Induction of apoptosis in human HepG2 cells assessed as increase in intracellular calcium level by measuring mean fluorescence intensity at 4 uM after 72 hrs by Fluo-3AM dye based flow cytometry (reference value: 1992)", "assay_type": "functional", "method_in_brief": "as §5"}}, "note": "Calls of active or inactive are those of the source. No cut-off for these calls is given here."}
{"smiles": "C=C(C)[C@@H]1CC[C@]2(C(=O)OCc3nc(C)c(C)nc3C)CC[C@]3(C)[C@H](CC[C@@H]4[C@@]5(C)CC[C@H](OC(=O)[C@H](C)NC(=O)CNC)C(C)(C)[C@@H]5CC[C@]43C)[C@@H]12", "values": [{"measurement": "IC50", "setting": "[1]", "value": 1700, "unit": "nM"}, {"measurement": "IC50", "setting": "[2]", "value": 1740, "unit": "nM"}, {"measurement": "IC50", "setting": "[3]", "value": 1790, "unit": "nM"}, {"measurement": "IC50", "setting": "[4]", "value": 10.8, "unit": "µM"}, {"measurement": "Ratio IC50", "setting": "[5]", "value": 2}, {"measurement": "Ratio IC50", "setting": "[6]", "value": 2}, {"measurement": "Ratio IC50", "setting": "[7]", "value": 2}, {"measurement": "Activity", "setting": "[8]", "value": "Active"}, {"measurement": "Activity", "setting": "[9]", "value": "Active"}, {"measurement": "Activity", "setting": "[10]", "value": "Dose-dependent effect"}, {"measurement": "Activity", "setting": "[11]", "value": "Dose-dependent effect"}, {"measurement": "Activity", "setting": "[12]", "value": "Dose-dependent effect"}, {"measurement": "Activity", "setting": "[13]", "value": 6.1, "unit": "%"}, {"measurement": "Activity", "setting": "[14]", "value": 4.8, "unit": "%"}, {"measurement": "Activity", "setting": "[15]", "value": 1.1, "unit": "%"}, {"measurement": "viability at 3 µM", "setting": "[16]", "value": 81, "unit": "%"}, {"measurement": "Activity", "setting": "[17]", "value": 11.3, "unit": "%"}, {"measurement": "Activity", "setting": "[18]", "value": 6.5, "unit": "%"}, {"measurement": "Activity", "setting": "[19]", "value": 1.2, "unit": "%"}, {"measurement": "Activity", "setting": "[20]", "value": "Dose-dependent effect"}, {"measurement": "Activity", "setting": "[21]", "value": "Dose-dependent effect"}, {"measurement": "Flu intensity", "setting": "[22]", "value": 6416}, {"measurement": "Flu intensity", "setting": "[23]", "value": 5411}, {"measurement": "Flu intensity", "setting": "[24]", "value": 2147}, {"measurement": "Flu intensity", "setting": "[25]", "value": 3760}, {"measurement": "Flu intensity", "setting": "[26]", "value": 6353}]}
